pKd: −log10 of the molar value. Entries after “also recorded” stand apart in the source; their conditions may differ.
Key:
[1] = biological target: NOD2 in native membrane vesicles (Homo sapiens, UniProt Q9HC29); assay type: binding; details: for binding to NOD2 in the native-membrane environment (in words) / relative binding strength: BSI; for binding to NOD2 in the native-membrane environment (in words): native-membrane vesicles; for relative binding strength: NOD2 in native membrane vesicles; for BSI signal on titration after preincubation with excess ligand 2: competition binding, membrane vesicles preincubated with ligand 2 (10 μM)
How it was run: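 Vesicles: about 1 × 10^8 HEK293T-Nod2Myc/tet-op cells in ice-cold HBSS with EDTA-free protease inhibitors, probe-sonicated to clarity, passed through a 220 nm filter (2 h, 6000g, 4 °C). Filtrate stored at 4 °C up to 4 days. Checked by DLS, FM1-43FX lipid stain and Western blot. Fixed vesicle amount plus ligand titration, 40 min dark, RT. BSI chip at 25 °C. Referenced to NOD2-negative HEK293T vesicles; single-site Langmuir fit. Competition: 10 μM excess ligand preincubation, then titration.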

purified WT NOD2 [2] = biological target: T1, purified WT NOD2 (Homo sapiens, UniProt Q9HC29); assay: Backscattering interferometry; assay type: binding
How it was run: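 Purified Flag-tagged human WT NOD2 from baculovirus/insect cells, stored at 4 °C and used within 3 days, at a fixed 10 nM in PBS pH 6.5. Increasing ligand, incubated 40 min at RT in the dark, then read by BSI on a passivated microfluidic chip at 25 °C. Phase change plotted against concentration; purified NOD1 signal under identical conditions subtracted. Single-site fit; run in triplicate, Kd reported as a range.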

purified WT NOD2 [3] = biological target: T1, purified WT NOD2; assay: SPR binding assay, surface-tethered ligands and purified WT NOD2
How it was run: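 Amine-functionalized peptidoglycan derivatives coupled in separate lanes to carboxylic acid-terminated thioalkane self-assembled monolayers on gold. Purified Flag-tagged human WT NOD2 (insect-cell expressed, used within 3 days) flowed over at pH 6.5. Apparent dissociation constants taken from the adsorption isotherm, not a true KD.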

NOD2 in native membrane vesicles, sequence (Q9HC29 whole entry): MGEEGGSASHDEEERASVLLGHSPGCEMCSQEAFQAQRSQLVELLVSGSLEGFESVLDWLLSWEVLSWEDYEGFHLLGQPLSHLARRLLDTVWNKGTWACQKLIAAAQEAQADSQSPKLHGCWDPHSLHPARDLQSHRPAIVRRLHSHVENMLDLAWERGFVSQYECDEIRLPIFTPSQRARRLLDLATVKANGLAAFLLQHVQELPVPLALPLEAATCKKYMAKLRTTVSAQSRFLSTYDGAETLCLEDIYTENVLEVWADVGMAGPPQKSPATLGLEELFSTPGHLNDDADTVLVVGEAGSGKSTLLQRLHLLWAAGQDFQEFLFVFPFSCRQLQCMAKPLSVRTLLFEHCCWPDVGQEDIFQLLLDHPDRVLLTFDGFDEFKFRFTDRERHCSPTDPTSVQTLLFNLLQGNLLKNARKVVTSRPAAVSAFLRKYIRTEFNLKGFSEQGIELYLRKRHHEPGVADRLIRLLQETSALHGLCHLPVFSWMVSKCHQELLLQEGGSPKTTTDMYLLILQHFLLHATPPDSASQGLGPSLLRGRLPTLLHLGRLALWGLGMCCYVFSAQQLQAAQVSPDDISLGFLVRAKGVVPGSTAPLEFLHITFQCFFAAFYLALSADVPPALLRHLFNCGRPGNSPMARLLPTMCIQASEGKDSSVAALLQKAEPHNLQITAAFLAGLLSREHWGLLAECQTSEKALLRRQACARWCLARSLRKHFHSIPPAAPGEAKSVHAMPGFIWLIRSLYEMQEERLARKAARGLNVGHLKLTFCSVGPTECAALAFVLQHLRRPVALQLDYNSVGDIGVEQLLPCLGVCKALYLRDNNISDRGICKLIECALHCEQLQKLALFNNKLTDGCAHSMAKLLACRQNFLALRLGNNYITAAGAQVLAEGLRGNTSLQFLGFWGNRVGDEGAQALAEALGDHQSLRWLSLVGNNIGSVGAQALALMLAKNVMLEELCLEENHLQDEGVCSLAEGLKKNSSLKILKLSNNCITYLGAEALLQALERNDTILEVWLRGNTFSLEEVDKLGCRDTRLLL
T1 sequence (Q9HC29 whole entry): as above

SMILES | binding to NOD2 in the native-membrane environment (in words) [1] | pKd (purified WT NOD2 [2]) | pKd (purified WT NOD2 [3]) | pKd [1] | relative binding strength [1] | BSI signal on titration after preincubation with excess ligand 2 [1]
CC(=O)N[C@H]1C(O)O[C@H](CO)[C@@H](O)[C@@H]1O[C@H](C)C(=O)O (some centres unmarked) [N-acetyl-muramic acid, reference compound] | did not bind; also recorded: does not bind or activate | – | – | – | – | –
N[C@H](CCC(=O)N[C@H](CCC[C@H](N)C(=O)O)C(=O)O)C(=O)O [iE-DAP, reference compound] | did not bind | – | – | – | – | –
CC(=O)N[C@@H]1[C@@H](O[C@H](C)C(=O)N[C@@H](C)C(=O)N[C@H](CCC(=O)O)C(N)=O)[C@H](O)[C@@H](CN)O[C@@H]1O [ligand 2, 6-amino-MDP-(LD)] | bind with high affinity | 8.00 to 8.70 | 8.00 to 8.40 | 7.52 to 8.52 | strong | no BSI signal
CC(=O)N[C@@H]1[C@@H](O[C@H](C)C(=O)N[C@@H](C)C(=O)N[C@@H](CCC(=O)O)C(N)=O)[C@H](O)[C@@H](CN)O[C@@H]1O [ligand 3, 6-amino-MDP-(LL)] | bind with high affinity | 8.22 to 9.00 | 7.74 to 8.00 | 7.52 to 8.52 | strong | –
CC(=O)N[C@@H]1[C@@H](O[C@H](C)C(=O)N[C@@H](C)C(=O)O)[C@H](O)[C@@H](CN)O[C@@H]1O [ligand 18] | indications of binding but unusual curves | 7.52 to 7.82 | 7.44 to 7.62 | – | strong | –
COC(=O)[C@H](C)NC(=O)[C@@H](C)O[C@H]1[C@H](O)[C@@H](CN)O[C@H](O)[C@@H]1NC(C)=O [ligand 19] | bind with high affinity; also recorded: strongly bound | 7.70 to 8.10 | 7.52 to 7.80 | 7.52 to 8.52 | strong | –
COC(=O)[C@@H](C)O[C@H]1[C@H](O)[C@@H](CN)O[C@H](O)[C@@H]1NC(C)=O [ligand 20] | bind with weak affinity; also recorded: weakly bound | 8.00 to 8.70 | 7.62 to 7.92 | 6.70 to 7.30 | weak | no BSI signal
COC(=O)[C@@H](C)O[C@H]1[C@H](O)[C@@H](CO)OC(O)[C@@H]1NC(C)=O (some centres unmarked) [ligand 23, N-acetyl muramyl methyl ester] | bound with similar high affinity | – | – | – | – | –
